Experimental data from ChEMBL document CHEMBL1143386, “Prodrugs of perzinfotel with improved oral bioavailability” (J Med Chem, 2009).

How the values were obtained:
[1] = Chemical stability in simulated gastric fluid after 4 hrs; format: physicochemical; conditions: read-out: Stability
Procedure, shortened: (§1)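 Compound at 0.01 mg/mL final in a 9:1 mix of aqueous buffer (pH 1.0, 4.5, 6.6 or 7.4) or simulated gastric fluid with acetonitrile, held at 37 °C in the autosampler. Injected every 4 h over 24 h onto C8 HPLC. Percent remaining from peak area at 304 nm, corrected by internal standard; products confirmed by LC/MS (-ESI).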

[2] = Chemical stability at pH 1 after 4 hrs; format: physicochemical; conditions: buffer, read-out: Stability; procedure, shortened: as §1
[3] = Chemical stability at pH 4.5 after 4 hrs; format: physicochemical; conditions: buffer, read-out: Stability; procedure, shortened: as §1
[4] = Chemical stability at pH 7.4 after 4 hrs; format: physicochemical; conditions: buffer, read-out: Stability; procedure, shortened: as §1
[5] = Chemical stability at pH 6.6 after 4 hrs; format: physicochemical; conditions: buffer, read-out: Stability; procedure, shortened: as §1
Blood [6] = experiment: Biodistribution in Sprague-Dawley rat blood assessed as formation of perzinfotel at 10 mg/kg, po after 0.167 hrs; format: ADME, organism-based; design: dose 10 mg/kg, route oral; conditions: in vivo
Procedure, shortened: (§2)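 Male Sprague-Dawley rats given [14C]-labelled compound by oral gavage (parent at 30 mg/kg, prodrug at 10 mg/kg). Blood, plasma and brain taken at 0.167, 0.5, 1, 4, 8 and 24 h (n = 3 rats/time point). Total radioactivity measured in each matrix. Metabolite profiles from HPLC with in-line radioactivity detection.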

[7] = Chemical stability in simulated gastric fluid after 20 hrs; format: physicochemical; conditions: read-out: Stability; procedure, shortened: as §1
[8] = Half life in Sprague-Dawley rat plasma assessed as loss of 3-{2[8,9-Dioxo-2,6-diazabicyclo[5.2.0-[non-1(7)-en-2-yl}-3-oxido-7-oxo-7-phenyl-2,4,6-trioxa-3-phosphahept-1-yl Benzoate; format: ADME
Procedure, shortened: (§3)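 Dissolved at 0.05 mg/mL in rat plasma and incubated at 37 °C for 0–24 h. Samples quenched with acetonitrile and centrifuged; supernatant diluted and run on HPLC. Parent and conversion products quantified by peak area at 304 nm, corrected by internal standard, and confirmed by LC/MS. Kinetics fitted to a two-step first-order model.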

[9] = Chemical stability in simulated gastric fluid after 12 hrs; format: physicochemical; conditions: read-out: Stability; procedure, shortened: as §1
[10] = Half life in simulated intestinal fluid assessed as loss of 3-{2[8,9-Dioxo-2,6-diazabicyclo[5.2.0-[non-1(7)-en-2-yl}-3-oxido-7-oxo-7-phenyl-2,4,6-trioxa-3-phosphahept-1-yl Benzoate; format: physicochemical
Procedure, shortened: (§4)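 Compound at a final 0.01 mg/mL in 9:1 pH 8.5 buffer or simulated intestinal fluid:acetonitrile, 37 °C. HPLC injections every 4 h over 24 h, with peak area at 304 nm corrected by internal standard and identities confirmed by LC/MS. Conversion kinetics fitted to a two-step first-order model to give rate constants, half-lives and Tmax of the hemiester.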

[11] = Chemical stability at pH 7.4 after 12 hrs; format: physicochemical; conditions: buffer, read-out: Stability; procedure, shortened: as §1
[12] = Chemical stability at pH 4.5 after 20 hrs; format: physicochemical; conditions: buffer, read-out: Stability; procedure, shortened: as §1
Rattus norvegicus = species: Rattus norvegicus; experiment: Antinociceptive activity in Sprague-Dawley rat assessed as reversal of PGE2-induced thermal hypersensitivity after 5 hrs; format: functional
Procedure, shortened: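 Male Sprague-Dawley rats (200-250 g) fasted ~16 h and dosed orally in 2% Tween-80/0.5% methylcellulose (1 mL/kg) 0.5-48 h before intradermal PGE2 (0.1 mg in 50 µL). Tail-withdrawal latency was read 30 min later in water at 34-58 °C, with a 20 s cutoff. T10 from each rat's temperature-effect curve; within-subjects repeated-measures ANOVA, p < 0.05.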

[13] = Chemical stability at pH 7.4 after 24 hrs; format: physicochemical; conditions: buffer, read-out: Stability; procedure, shortened: as §1
[14] = Chemical stability at pH 7.4 after 8 hrs; format: physicochemical; conditions: buffer, read-out: Stability; procedure, shortened: as §1
[15] = Chemical stability in simulated gastric fluid after 8 hrs; format: physicochemical; conditions: read-out: Stability; procedure, shortened: as §1
[16] = Chemical stability in simulated intestinal bile fluid after 24 hrs; format: physicochemical; conditions: read-out: Stability
Procedure, shortened: (§5)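 Compound taken up in 9:1 simulated intestinal bile fluid:acetonitrile at a final 0.01 mg/mL, held in a 37 °C autosampler. HPLC injections every 4 h over 24 h. Percent remaining taken from peak area at 304 nm, corrected by internal standard. Products identified by LC/MS (-ESI).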

[17] = Chemical stability in simulated intestinal bile fluid after 8 hrs; format: physicochemical; conditions: read-out: Stability; procedure, shortened: as §5
[18] = Chemical stability at pH 6.6 after 24 hrs; format: physicochemical; conditions: buffer, read-out: Stability; procedure, shortened: as §1
[19] = Chemical stability in simulated intestinal bile fluid after 4 hrs; format: physicochemical; conditions: read-out: Stability; procedure, shortened: as §5
[20] = Chemical stability in simulated intestinal bile fluid after 12 hrs; format: physicochemical; conditions: read-out: Stability
Procedure, shortened: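 Compound at 0.01 mg/mL final in a 9:1 mix of simulated intestinal bile fluid and acetonitrile at 37 °C. Fed-state medium pH 5.5 with 10 mM sodium taurocholate; fasted-state medium pH 6.0 with 1 mM. Sampled every 4 h to 24 h by HPLC. Percent remaining from 304 nm peak area, corrected by internal standard.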

[21] = Half life in pH 8.5 buffer assessed as loss of 3-{2[8,9-Dioxo-2,6-diazabicyclo[5.2.0-[non-1(7)-en-2-yl}-3-oxido-7-oxo-7-phenyl-2,4,6-trioxa-3-phosphahept-1-yl Benzoate; format: physicochemical; procedure, shortened: as §4
[22] = Chemical stability at pH 6.6 after 8 hrs; format: physicochemical; conditions: buffer, read-out: Stability; procedure, shortened: as §1
[23] = Chemical stability at pH 1 after 20 hrs; format: physicochemical; conditions: buffer, read-out: Stability; procedure, shortened: as §1
[24] = Chemical stability at pH 4.5 after 24 hrs; format: physicochemical; conditions: buffer, read-out: Stability; procedure, shortened: as §1
[25] = Chemical stability at pH 7.4 after 16 hrs; format: physicochemical; conditions: buffer, read-out: Stability; procedure, shortened: as §1
[26] = Chemical stability at pH 1 after 12 hrs; format: physicochemical; conditions: buffer, read-out: Stability; procedure, shortened: as §1
Brain [27] = experiment: Biodistribution in Sprague-Dawley rat brain assessed as formation of perzinfotel at 10 mg/kg, po after 0.5 hrs; format: ADME, organism-based; design: dose 10 mg/kg, route oral; conditions: in vivo; procedure, shortened: as §2
[28] = Chemical stability at pH 4.5 after 12 hrs; format: physicochemical; conditions: buffer, read-out: Stability; procedure, shortened: as §1
[29] = Chemical stability in simulated gastric fluid after 24 hrs; format: physicochemical; conditions: read-out: Stability; procedure, shortened: as §1
[30] = Chemical stability at pH 1 after 16 hrs; format: physicochemical; conditions: buffer, read-out: Stability; procedure, shortened: as §1
Glutamate NMDA receptor = experiment: Displacement of [3H]CGP-39653 from rat brain NMDA receptor
Procedure, shortened: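 Competitive displacement of [3H]CGP-39653 at the NMDA recognition site, using rat whole-brain membranes.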

Plasma [31] = experiment: Biodistribution in Sprague-Dawley rat plasma assessed as formation of perzinfotel at 10 mg/kg, po after 0.167 hrs; format: ADME, organism-based; design: dose 10 mg/kg, route oral; conditions: in vivo; procedure, shortened: as §2
[32] = target: Glutamate NMDA receptor (Rattus norvegicus) (UniProt P35439+Q00959+Q00960+Q00961+Q62645+Q8VHN2+Q9R1M7); experiment: Antagonist activity at rat brain NMDA receptor assessed as inhibition of glutamate-induced [3H]TCP binding at 300 uM
Procedure, shortened: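 Functional NMDA antagonism was measured as inhibition of glutamate-stimulated [3H]-TCP binding to rat whole-brain membranes. The value is percent inhibition at a single concentration.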

[33] = Chemical stability in simulated gastric fluid after 16 hrs; format: physicochemical; conditions: read-out: Stability; procedure, shortened: as §1
Plasma [34] = experiment: Biodistribution in Sprague-Dawley rat plasma assessed as formation of perzinfotel at 10 mg/kg, po after 0.5 hrs; format: ADME, organism-based; design: dose 10 mg/kg, route oral; conditions: in vivo; procedure, shortened: as §2
Plasma [35] = experiment: Stability in rat plasma assessed as conversion of benzoic acid [2-(8,9-dioxo-2,6-diaza-bicyclo[5.2.0]non-1(7)-en-2-yl)-ethyl]-hydroxy-phosphinoyloxymethyl ester to perzinfotel after 3 hrs by Lc/MS analysis; format: ADME, cell-free; procedure, shortened: as §3
[36] = Chemical stability at pH 7.4 after 20 hrs; format: physicochemical; conditions: buffer, read-out: Stability; procedure, shortened: as §1
[37] = Chemical stability at pH 1 after 8 hrs; format: physicochemical; conditions: buffer, read-out: Stability; procedure, shortened: as §1
Blood [38] = experiment: Biodistribution in Sprague-Dawley rat blood assessed as formation of perzinfotel at 10 mg/kg, po after 0.5 hrs; format: ADME, organism-based; design: dose 10 mg/kg, route oral; conditions: in vivo; procedure, shortened: as §2
[39] = Chemical stability in simulated intestinal bile fluid after 16 hrs; format: physicochemical; conditions: read-out: Stability; procedure, shortened: as §5
[40] = Chemical stability at pH 6.6 after 20 hrs; format: physicochemical; conditions: buffer, read-out: Stability; procedure, shortened: as §1
[41] = Chemical stability in simulated intestinal bile fluid after 20 hrs; format: physicochemical; conditions: read-out: Stability; procedure, shortened: as §5
[42] = Chemical stability at pH 6.6 after 12 hrs; format: physicochemical; conditions: buffer, read-out: Stability; procedure, shortened: as §1
[43] = Chemical stability at pH 1 after 24 hrs; format: physicochemical; conditions: buffer, read-out: Stability; procedure, shortened: as §1
Brain [44] = experiment: Biodistribution in Sprague-Dawley rat brain assessed as formation of perzinfotel at 10 mg/kg, po after 0.167 hrs; format: ADME, organism-based; design: dose 10 mg/kg, route oral; conditions: in vivo; procedure, shortened: as §2
[45] = Chemical stability at pH 4.5 after 16 hrs; format: physicochemical; conditions: buffer, read-out: Stability; procedure, shortened: as §1
[46] = Chemical stability at pH 4.5 after 8 hrs; format: physicochemical; conditions: buffer, read-out: Stability; procedure, shortened: as §1
[47] = Chemical stability at pH 6.6 after 16 hrs; format: physicochemical; conditions: buffer, read-out: Stability; procedure, shortened: as §1

In the case of O=C(OCOP(=O)(CCN1CCCNc2c1c(=O)c2=O)OCOC(=O)C1CCCCC1)C1CCCCC1, the remaining at 4 h [1] is reported as 91.6%, the remaining at 4 h [2] is reported as 89% and the remaining at 4 h [3] is reported as 99.4%. It also gave a remaining at 4 h [4] of 94.4% and a remaining at 4 h [5] of 95%.

In the case of O=C(OCOP(=O)(CCN1CCCNc2c1c(=O)c2=O)OCOC(=O)c1ccccc1)c1ccccc1, the Drug uptake (Blood [6]) is reported as 88%, the remaining at 20 h [7] is reported as 98.3% and the half-life [8] is reported as < 4.2 min. The remaining at 4 h [1] was 99.6%, the remaining at 12 h [9] was 99% and the half-life [10] was 214 min. It also gave a remaining at 12 h [11] of 75.6%, a remaining at 20 h [12] of 99.5% and an ED50 (Rattus norvegicus) of 10 mg/kg. For the same compound, the remaining at 24 h [13] was 56.7%, the remaining at 8 h [14] was 83.2% and the remaining at 8 h [15] was 99.3%. The remaining at 24 h [16] was 98.1%, the remaining at 8 h [17] was 99.3% and the remaining at 24 h [18] was 87.4%. It also gave a remaining at 4 h [19] of 99.5%, a remaining at 12 h [20] of 98.6% and a half-life [21] of 110 min. It also gave a remaining at 8 h [22] of 95.7%, a remaining at 20 h [23] of 98% and a remaining at 4 h [2] of 99.7%. It also gave a remaining at 24 h [24] of 99.5%, a remaining at 16 h [25] of 68.7% and a remaining at 12 h [26] of 98.9%. For the same compound, the remaining at 4 h [3] was 100%, the remaining at 4 h [4] was 91.6% and the Drug uptake (Brain [27]) was 98%. For the same compound, the remaining at 12 h [28] was 99.8%, the remaining at 24 h [29] was 98% and the remaining at 16 h [30] was 98.5%. The IC50 (Glutamate NMDA receptor) was 4.2 µM, the Drug uptake (Plasma [31]) was 88% and the inhibition [32] was 8%. For the same compound, the remaining at 16 h [33] was 98.7%, the Drug uptake (Plasma [34]) was 98% and the Stability (Plasma [35]) was 90%. The remaining at 20 h [36] was 62.2%, the remaining at 8 h [37] was 99.3% and the Drug uptake (Blood [38]) was 98%. For the same compound, the remaining at 16 h [39] was 98.6%, the remaining at 20 h [40] was 89.4% and the remaining at 20 h [41] was 98.5%. The remaining at 12 h [42] was 93.7%, the remaining at 24 h [43] was 97.9% and the Drug uptake (Brain [44]) was 88%. The remaining at 4 h [5] was 98.1%, the remaining at 16 h [45] was 99.7% and the remaining at 8 h [46] was 100%. For the same compound, the remaining at 16 h [47] was 91.5%.
